Experimental data as given in ChEMBL document CHEMBL5230180, “A cationic amphiphilic peptide chaperone rescues Aβ42 aggregation and cytotoxicity” (RSC Med Chem, 2023).
Activity calls are given as the source filed them. The calls are words filed in the database; no cut-off is given here.

What was measured:
[1] = target: Amyloid-beta precursor protein (Homo sapiens) (UniProt P05067); test: Inhibition of amyloid beta 42 (unknown origin) aggregation assessed as reduction in fluorescence intensity measured for 48 hrs by ThT fluorescence assay
Outline: (§1)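 Soluble (pre-aggregation) Aβ42 at 25 μM with 20 μM ThT, incubated with peptide at 0.1–10 equivalents (2.5–250 μM) in 10 mM sodium phosphate, 150 mM NaCl, 1 mM EDTA, pH 7.4; time-dependent ThT fluorescence monitored, normalized to Aβ42 alone.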

[2] = target: Amyloid-beta precursor protein (Homo sapiens) (UniProt P05067); test: Inhibition of amyloid beta 42 (unknown origin) aggregation assessed as half time for Abeta42 aggregation at Abeta42:compound concentration ratio of 1:1 by ThT fluorescence assay (reference value: 9.34 +/-0.25 hrs)
[3] = target: Amyloid-beta precursor protein (Homo sapiens) (UniProt P05067); test: Inhibition of amyloid beta 42 (unknown origin) aggregation assessed as lag time for Abeta42 aggregation at Abeta42:compound concentration ratio of 1:1 by ThT fluorescence assay (reference value: 6.35 +/-0.32 hrs)
[4] = test system: SH-SY5Y; test: Protection against Abeta42-induced cytotoxicity in human SH-SY5Y cells assessed as increase in cell viability at Abeta42:compound concentration ratio of 1:1 incubated for 24 hrs by MTT assay; assay type: functional, cell-based
Outline: (§2)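 SH-SY5Y cells given 10 μM soluble Aβ42 with peptide (1, 2, 3, 5, 10, 30 μM; 1:1 for comparison) at 37 °C up to 24 h; MTT formazan read-out relative to cells without peptide or Aβ42; IC50 from dose–response.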

[5] = test system: SH-SY5Y; test: Cytotoxicity against human SH-SY5Y cells assessed as reduction in cell viability at 30 uM incubated for 24 hrs by MTT assay; assay type: toxicity, cell-based
Outline: (§3)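 SH-SY5Y neuronal cells exposed to peptide alone (1–30 μM) at 37 °C up to 24 h; viability by MTT conversion to formazan, compared with untreated control cells.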

[6] = target: Amyloid-beta precursor protein (Homo sapiens) (UniProt P05067); test: Inhibition of amyloid beta 42 (unknown origin) aggregation assessed as fluorescence intensity at compound:Abeta42 concentration ratio of 0.5:1 measured for 48 hrs by ThT fluorescence assay; design: scale not given: the % may be the effect or the level left; outline: as §1
[7] = target: Amyloid-beta precursor protein (Homo sapiens) (UniProt P05067); test: Inhibition of amyloid beta 42 (unknown origin) aggregation assessed as fluorescence intensity at compound:Abeta42 concentration ratio of 1:1 measured for 48 hrs by ThT fluorescence assay; design: scale not given: the % may be the effect or the level left; outline: as §1
[8] = target: Amyloid-beta precursor protein (Homo sapiens) (UniProt P05067); test: Inhibition of amyloid beta 42 (unknown origin) aggregation assessed as reduction in fluorescence intensity at Abeta42:compound concentration ratio of 1:3 measured for 48 hrs by ThT fluorescence assay; outline: as §1
[9] = target: Amyloid-beta precursor protein (Homo sapiens) (UniProt P05067); test: Inhibition of amyloid beta 42 (unknown origin) aggregation assessed as reduction in fluorescence intensity at Abeta42:compound concentration ratio of 1:5 measured for 48 hrs by ThT fluorescence assay; outline: as §1
[10] = target: Amyloid-beta precursor protein (Homo sapiens) (UniProt P05067); test: Inhibition of amyloid beta 42 (unknown origin) aggregation assessed as reduction in fluorescence intensity at Abeta42:compound concentration ratio of 1:10 measured for 48 hrs by ThT fluorescence assay; outline: as §1
[11] = target: Amyloid-beta precursor protein (Homo sapiens) (UniProt P05067); test: Inhibition of amyloid beta 42 (unknown origin) aggregation assessed as half time for Abeta42 aggregation at Abeta42:compound concentration ratio of 1:0.5 by ThT fluorescence assay (reference value: 9.34 +/-0.25 hrs)
[12] = target: Amyloid-beta precursor protein (Homo sapiens) (UniProt P05067); test: Inhibition of amyloid beta 42 (unknown origin) aggregation assessed as lag time for Abeta42 aggregation at Abeta42:compound concentration ratio of 1:0.5 by ThT fluorescence assay (reference value: 6.35 +/-0.32 hrs)
[13] = target: Amyloid-beta precursor protein (Homo sapiens) (UniProt P05067); test: Inhibition of amyloid beta 42 (unknown origin) aggregation assessed as fluorescence intensity at 0.1 equivalents measured for 48 hrs by ThT fluorescence assay; design: scale not given: the % may be the effect or the level left; details: dose 0.1 equiv; outline: as §1
[14] = target: Amyloid-beta precursor protein (Homo sapiens) (UniProt P05067); test: Inhibition of amyloid beta 42 (unknown origin) aggregation assessed as fluorescence intensity at 0.3 equivalents measured for 48 hrs by ThT fluorescence assay; design: scale not given: the % may be the effect or the level left; details: dose 0.3 equiv; outline: as §1
[15] = target: Amyloid-beta precursor protein (Homo sapiens) (UniProt P05067); test: Disruption of aggregated Amyloid beta 42 fibrils (unknown origin) assessed as reduction in fluorescence intensity at compound:Abeta42 concentration ratio of 1:1 treated with compound after 16 hrs of incubation of Abeta42 in solution by ThT fluorescence assay
Outline: (§4)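 Aβ42 (25 μM) preincubated with 20 μM ThT at 37 °C; peptide added at 1:1 after 16 or 24 h, incubation continued and ThT fluorescence followed over time; buffer 10 mM sodium phosphate, 150 mM NaCl, 1 mM EDTA, pH 7.4.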

[16] = target: Amyloid-beta precursor protein (Homo sapiens) (UniProt P05067); test: Disruption of aggregated Amyloid beta 42 fibrils (unknown origin) assessed as reduction in fluorescence intensity at compound:Abeta42 concentration ratio of 1:1 treated with compound after 24 hrs of incubation of Abeta42 in solution by ThT fluorescence assay; outline: as §4
[17] = target: Amyloid-beta precursor protein (Homo sapiens) (UniProt P05067); test: Inhibition of amyloid beta 42 (unknown origin) aggregation assessed as aggregated particle size at equimolar concentration with Abeta42 incubated for 24 hrs by Dynamic light scattering based analysis (reference value: 800 nm)
Outline: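 Dynamic light scattering of 10 μM Aβ42 with or without peptide after 24 h at 37 °C; frequency distribution of particle diameter.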

[18] = target: Amyloid-beta precursor protein (Homo sapiens) (UniProt P05067); test: Inhibition of amyloid beta 42 (unknown origin) aggregation assessed as reduction in fluorescence intensity at equimolar concentration with Abeta42 incubated for 48 hrs by ThT laser scanning confocal microscopy
[19] = target: Amyloid-beta precursor protein (Homo sapiens) (UniProt P05067); test: Inhibition of amyloid beta 42 (unknown origin) aggregation assessed as reduction in Abeta42 fibrillar network at compound:Abeta42 concentration ratio of 1:1 incubated for 48 hrs by HR-TEM analysis
Outline: (§5)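 10 μM soluble Aβ42 incubated at 37 °C for about 48 h alone or with peptide (1:1; 10 μM); fibril morphology imaged by HR-TEM and AFM.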

[20] = target: Amyloid-beta precursor protein (Homo sapiens) (UniProt P05067); test: Inhibition of amyloid beta 42 (unknown origin) aggregation assessed as reduction in Abeta42 fibrillar network at 10 uM incubated for 48 hrs by AFM analysis; outline: as §5
[21] = target: Amyloid-beta precursor protein (Homo sapiens) (UniProt P05067); test: Inhibition of amyloid beta 42 (unknown origin) aggregation assessed as decrease in absorbance at 450 nm at Abeta42:compound concentration ratio of 1:0.5 to 1:10 incubated for up to 24 hrs by ELISA
Outline: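 Aβ42 in PBS preincubated 24 h with peptide (0.5–10 equivalents), then captured on oligomer-specific monoclonal antibody-coated wells; detection via biotinylated antibody, streptavidin-HRP and TMB, absorbance 450 nm; peptide-alone wells included.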

[22] = target: Amyloid-beta precursor protein (Homo sapiens) (UniProt P05067); test: Inhibition of amyloid beta 42 (unknown origin) aggregation assessed as transformation of random coil structure to helical secondary structure with CD minima at 205 nm and 221 nm at Abeta42:compound concentration ratio of 1:1 incubated for 24 hrs by circular dichroism analysis
Outline: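 CD spectra of 50 μM soluble Aβ42 in PBS at 0 h and after 24 h at room temperature, alone or with equimolar (50 μM) peptide; peptide alone also recorded.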

[23] = test system: SH-SY5Y; test: Cytotoxicity against human SH-SY5Y cells assessed as reduction in cell viability upto 30 uM incubated for 24 hrs by MTT assay; assay type: toxicity, cell-based; outline: as §3
[24] = test system: SH-SY5Y; test: Protection against Abeta42-induced cytotoxicity in human SH-SY5Y cells assessed as increase in cell viability incubated for 24 hrs in presence of 10 uM Abeta42 by MTT assay; assay type: functional, cell-based; outline: as §2
[25] = Hemolytic activity against red blood cells (unknown origin) upto 250 uM; assay type: toxicity, cell-based; details: erythrocyte
Outline: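 Red blood cells treated with a range of peptide concentrations up to 250 μM; haemolysis assessed.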

[26] = target: Amyloid-beta precursor protein (Homo sapiens) (UniProt P05067); test: Inhibition of 15N-labeled amyloid beta 42 (unknown origin) aggregation assessed as Abeta42 conformational reorganization by measuring changes in positions of Abeta42 cross-peaks at Abeta42:compound concentration ratio of 1:1 by 1H-15N HSQC NMR spectral analysis

Amyloid-beta precursor protein (Homo sapiens), sequence (P05067 whole entry): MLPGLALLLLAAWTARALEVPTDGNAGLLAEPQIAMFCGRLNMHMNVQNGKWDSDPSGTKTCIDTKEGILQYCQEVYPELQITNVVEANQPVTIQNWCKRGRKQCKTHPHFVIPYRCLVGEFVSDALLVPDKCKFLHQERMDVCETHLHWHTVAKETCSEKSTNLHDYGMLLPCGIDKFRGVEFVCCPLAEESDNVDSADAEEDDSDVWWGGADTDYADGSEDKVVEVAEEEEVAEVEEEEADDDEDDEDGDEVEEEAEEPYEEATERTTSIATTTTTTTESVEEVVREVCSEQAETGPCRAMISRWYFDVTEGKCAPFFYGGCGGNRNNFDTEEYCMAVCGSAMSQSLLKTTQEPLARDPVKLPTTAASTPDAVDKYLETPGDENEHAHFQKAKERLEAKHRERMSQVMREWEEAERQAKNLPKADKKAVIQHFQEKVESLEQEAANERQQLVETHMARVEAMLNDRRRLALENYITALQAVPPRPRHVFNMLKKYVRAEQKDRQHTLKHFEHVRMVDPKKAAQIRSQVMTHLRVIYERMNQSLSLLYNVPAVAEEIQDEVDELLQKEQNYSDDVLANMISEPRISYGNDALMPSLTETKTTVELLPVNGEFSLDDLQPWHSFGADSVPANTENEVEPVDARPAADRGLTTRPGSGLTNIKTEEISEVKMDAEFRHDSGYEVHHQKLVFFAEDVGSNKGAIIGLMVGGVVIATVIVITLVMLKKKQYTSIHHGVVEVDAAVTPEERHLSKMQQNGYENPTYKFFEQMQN

In the case of Ac-KLAKLAKKLAKL-NH2, the inhibition [1] is reported as “Dose-Dependent Effect”, the T1/2 [2] is reported as 9.59 h and the TIME [3] is reported as 0.75 h. The Activity [4] was “Active” and the Activity [5] was “Non-Toxic”.
For `CC(=O)N[C@@H](CCCCN)C(=O)N[C@@H](CC(C)C)C(=O)N[C@@H](C)C(=O)N[C@@H](CCCCN)C(=O)N[C@@H](CC(C)C)C(=O)N[C@@H](C)C(=O)N[C@@H](CCCCN)C(=O)N[C@@H](CCCCN)C(=O)N[C@@H](CC(C)C)C(=O)N[C@@H](C)C(=O)N[C@@H](CCCCN)C(=O)N[C@@H](CC(C)C)C(=O)N[C@@H](C)C(=O)N[C@@H](CCCCN)C(=O)N[C@@H](CC(C)C)C(N)=O`, the Activity [6] was 20%, the Activity [7] was < 3% and the inhibition [8] was “Active”. For the same compound, the inhibition [9] was “Active”, the inhibition [10] was “Active” and the T1/2 [11] was 6.09 h. The TIME [12] was 1.8 h, the Activity [13] was 40% and the Activity [14] was 30%. For the same compound, the Activity [15] was “Active”, the Activity [16] was “Active” and the Activity [17] was 100 nm. The inhibition [18] was “Active”, the inhibition [19] was “Active” and the inhibition [20] was “Active”. For the same compound, the inhibition [21] was “Active”, the inhibition [22] was “Active” and the Activity [23] was “Non-Toxic”. For the same compound, the Activity [4] was “Active”, the IC50 [24] was 8.73 µM and the Activity [25] was “Non-Toxic”. For the same compound, the Activity [26] was “Active”.
For Ac-ALAALALALAALAAL-NH2, the inhibition [1] was “inactive”.
With Ac-KLAKLAKL-NH2 the inhibition [1] was “Dose-Dependent Effect”, the T1/2 [2] was 8.22 h and the TIME [3] was 2.14 h. The Activity [4] was “Active” and the Activity [5] was “Non-Toxic”.
